Data set [1] in a line: Cytotoxicity against human Hep3B cells after 72 hrs by MTT assay. It is filed as functional, cell-based, Hep 3B2.
The test system of data set [2] is A498. Description: Cytotoxicity against human A498 cells after 72 hrs by MTT assay. It is filed as functional, cell-based. The following applies: A498, 72 h.
For data set [3], the system named is HCT-116. Description: Cytotoxicity against human HCT116 cells after 72 hrs by MTT assay. It is filed as functional, cell-based. Conditions: HCT-116, 72 h. Put shortly: (§1)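 2 × 10⁴ cells/well seeded 12 h before dosing; serial dilutions added at final 0.5 nM to […] for 72 h. Medium then replaced, MTT (5 mg/mL stock, 10 µL) added for 4 h at 37 °C, formazan dissolved in DMSO, absorbance read at 570 nm. Viability plotted against untreated control; IC50 = 50% growth inhibition. Means of at least three independent experiments.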

Data set [4] deals with MKN-45. Description: Cytotoxicity against human MKN45 cells after 72 hrs by MTT assay. It is filed as functional, cell-based. Conditions: MKN-45, 72 h.
Data set [5] in a line: Cytotoxicity against CHOK1 cells after 72 hrs by MTT assay. The format is cell-based. The following applies: Cricetulus griseus, CHO-K1, 72 h.
Data set [6] relates to NCI-H838. As to the kind of experiment: Cytotoxicity against human NCI-H838 cells after 72 hrs by MTT assay. It is filed as functional, cell-based. Conditions: NCI-H838, 72 h. Put shortly: as §1
Data set [7] is described as follows: Cytotoxicity against human MES-SA cells after 72 hrs by MTT assay. The format is functional, cell-based. Put shortly:
as §1

The subject of data set [8] is HUVEC. Description: Cytotoxicity against HUVEC cells after 72 hrs by MTT assay. It is filed as cell-based. Conditions: Homo sapiens.
A short description of data set [9]: Solubility in PBS buffer. The format is physicochemical.
The test system of data set [10] is CHO-K1. As to the kind of experiment: Selectivity index, ratio of IC50 for CHOK1 cells to IC50 for human NPC-TW01 cells. It is filed as functional. Put shortly:
(§2)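 Selectivity index taken as the ratio between IC50 in the normal line (HUV-EC-C or CHO-K1) and IC50 in NPC-TW01. Each IC50 came from a 72 h MTT assay, with final concentrations of 0.5 nM to […].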

In data set [11] the test system is HUVEC. As to the kind of experiment: Selectivity index, ratio of IC50 for HUVEC cells to IC50 for human NPC-TW01 cells. The format is functional. Put shortly: as §2
For data set [12], the system named is NPC-TW01. Description: Induction of apoptosis in human NPC-TW01 cells assessed as chromosomal condensation by fluorescence microscopy. It is filed as functional, cell-based. Put shortly: (§3)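 NPC-TW01 cells grown on coverslips and exposed to compound at 1 µM for 24 h, washed in PBS, then fixed in 4% paraformaldehyde. For tubulin, cells were permeabilized (0.1% Triton X-100), blocked (0.1% BSA), and incubated 45 min at room temperature with anti-β-tubulin (1:200), followed by PE-goat anti-mouse IgG (1:100). For chromosomes, cells were stained with Hoechst 33258. Imaged by laser-scanning confocal microscopy.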

Data set [13] relates to NPC-TW01. As to the kind of experiment: Induction of morphological changes in human NPC-TW01 cells assessed as microtubule aggregation around nuclei at 1 uM by confocal microscopy. The format is functional, cell-based. The essentials:
as §3

Data set [14] can be described thus: Cytotoxicity against human NPC-TW01 cells after 72 hrs by MTT assay. It is filed as functional, cell-based. The following applies: NPC-TW01, 72 h. Put shortly:
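2 × 10⁴ cells/well seeded 12 h before dosing; serial dilutions added at final 0.5 nM to […] for 72 h. Medium then replaced, MTT (5 mg/mL stock, 10 µL) added for 4 h at 37 °C, formazan dissolved in DMSO, absorbance read at 570 nm. Means of at least three independent experiments.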

pIC50: −log10 of the molar value. In brackets after ≈: the same amount, converted by molar mass. Activity calls are given as the source filed them. The rule behind the calls is not given here.

As to `CC(=O)O[C@H]1C(=O)[C@@]2(C)[C@H]([C@H](OC(=O)c3ccccc3)[C@]3(O)C[C@H](OC(=O)[C@H](O)[C@@H](NC(=O)c4ccccc4)c4ccccc4)C(C)=C1C3(C)C)[C@]1(OC(C)=O)CO[C@@H]1C[C@@H]2O` [PACLITAXEL], the pIC50 in [1] was 5.14; in [2], 5.06; in data set [3] it was 7.21; in data set [4] it was 4.05; in data set [5], 4.80; in [6], 7.59. Further, the pIC50 is 8.10 in data set [7] and 5.29 in data set [8]. This compound showed a solubility in data set [9] of less than 0.4 µg/mL.
Consider `CO[C@@H]1O[C@H](CO)[C@@H](O)[C@H](O)[C@H]1OC(=O)CCC(=O)O[C@@H](C(=O)O[C@H]1C[C@@]2(O)[C@@H](OC(=O)c3ccccc3)[C@@H]3[C@]4(OC(C)=O)CO[C@@H]4C[C@H](O)[C@@]3(C)C(=O)[C@H](OC(C)=O)C(=C1C)C2(C)C)[C@@H](NC(=O)c1ccccc1)c1ccccc1`, for which the negative-log IC50 (pIC50) is 4.00 in [1]; less than 4.00 in data set [2]; 7.00 in [3]; less than 4.00 in data set [4]; less than 4.00 in data set [5]; 7.09 in data set [6]. The pIC50 was 7.09 in data set [7], less than 4.00 in data set [8] and 7.60 in data set [14]. Further, the Selectivity Index in data set [10] and in data set [11] was greater than 250 each time. Further, the result in [12] and in data set [13] was Active. The same compound yielded a solubility in data set [9] of 53 µg/mL (≈ 46.9 µM).
Turning to `CO[C@@H]1O[C@H](C(=O)O)[C@@H](O)[C@H](O)[C@H]1OCCCC(=O)O[C@@H](C(=O)O[C@H]1C[C@@]2(O)[C@@H](OC(=O)c3ccccc3)[C@@H]3[C@]4(OC(C)=O)CO[C@@H]4C[C@H](O)[C@@]3(C)C(=O)[C@H](OC(C)=O)C(=C1C)C2(C)C)[C@@H](NC(=O)c1ccccc1)c1ccccc1`, the pIC50 in [1] was less than 4.00; in [2], less than 4.00; in [3], 6.33; in data set [4], less than 4.00; in data set [5], 4.62; in data set [6] it was 6.74. In addition, the pIC50 in data set [7] is 6.70; in data set [8], 4.36; in data set [14], 7.17. Besides, the Selectivity Index in [10] came to 2790; in [11], 1520. Also, the concentration in solution in data set [9] (solubility) came to 137 µg/mL (≈ 121 µM).
As to `CO[C@@H]1O[C@H](C(=O)O)[C@@H](O)[C@H](O)[C@H]1OC(=O)CCC(=O)O[C@@H](C(=O)O[C@H]1C[C@@]2(O)[C@@H](OC(=O)c3ccccc3)[C@@H]3[C@]4(OC(C)=O)CO[C@@H]4C[C@H](O)[C@@]3(C)C(=O)[C@H](OC(C)=O)C(=C1C)C2(C)C)[C@@H](NC(=O)c1ccccc1)c1ccccc1`, the negative logarithm of the IC50 (pIC50) was less than 4.00 in data set [1]; less than 4.00 in data set [2]; 6.34 in data set [3]; less than 4.00 in [4]; less than 4.00 in [5]; 6.57 in data set [6]. Further, the negative-log IC50 (pIC50) was 7.02 in data set [7], less than 4.00 in data set [8] and 7.17 in [14]. Besides, the Selectivity Index in data set [10] and in [11] was greater than 670 each time. The solubility in data set [9] was 104 µg/mL (≈ 90.9 µM).
Turning to `CO[C@@H]1O[C@H](CO)[C@@H](O)[C@H](O)[C@H]1OCCCC(=O)O[C@@H](C(=O)O[C@H]1C[C@@]2(O)[C@@H](OC(=O)c3ccccc3)[C@@H]3[C@]4(OC(C)=O)CO[C@@H]4C[C@H](O)[C@@]3(C)C(=O)[C@H](OC(C)=O)C(=C1C)C2(C)C)[C@@H](NC(=O)c1ccccc1)c1ccccc1`, the negative-log IC50 (pIC50) was less than 4.00 in data set [1]; less than 4.00 in data set [2]; 6.32 in [3]; less than 4.00 in data set [4]; less than 4.00 in data set [5]; 6.43 in data set [6]. Moreover, the values for the pIC50 in [7], in [8] and in data set [14] were 6.76, less than 4.00 and 7.11, respectively. The Selectivity Index in [10] and in data set [11] was greater than 780 throughout. The same compound had a solubility in data set [9] of 80 µg/mL (≈ 71.7 µM).

The values are drawn from ChEMBL document CHEMBL1140842 (J Med Chem, 2008).
